Data taken from ChEMBL document CHEMBL1949523, “Synthesis and evaluation of aza-peptidyl inhibitors of the lysosomal asparaginyl endopeptidase, legumain” (Bioorg Med Chem Lett, 2012).
pIC50: −log10 of the molar value. The source made the active and inactive calls. The rule behind the calls is not given here.

Assays:
[1] = target: T1, Pro-cathepsin H (Mus musculus) (UniProt P49935); experiment: Binding affinity to cathepsin H in mouse RAW264.7 cells at 10 uM after 60 mins by SDS-PAGE analysis; format: cell-based
T1 sequence (whole entry): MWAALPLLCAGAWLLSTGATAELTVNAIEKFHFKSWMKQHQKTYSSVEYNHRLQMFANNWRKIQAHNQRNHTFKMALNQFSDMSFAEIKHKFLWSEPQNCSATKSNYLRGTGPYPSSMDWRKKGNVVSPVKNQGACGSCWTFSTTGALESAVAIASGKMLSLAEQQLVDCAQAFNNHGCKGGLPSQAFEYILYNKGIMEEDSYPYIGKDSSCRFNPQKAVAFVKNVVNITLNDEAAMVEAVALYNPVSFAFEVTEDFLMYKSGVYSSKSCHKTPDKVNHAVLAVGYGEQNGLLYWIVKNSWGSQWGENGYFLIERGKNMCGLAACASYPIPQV
In short: (§1)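 RAW 264.7 macrophages incubated with Cy5-labeled probes for 60 min across a concentration range. Cells lysed hypotonically, labeled proteins resolved on 12.5% SDS-PAGE, detected by in-gel fluorescence scanning.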

Legumain (Mus musculus) = target: T2, Legumain (Mus musculus) (UniProt O89017); experiment: Binding affinity to legumain in mouse RAW264.7 cells at 0.1 to 10 uM after 60 mins by SDS-PAGE analysis; format: cell-based; in short: as §1
T2 sequence (whole entry): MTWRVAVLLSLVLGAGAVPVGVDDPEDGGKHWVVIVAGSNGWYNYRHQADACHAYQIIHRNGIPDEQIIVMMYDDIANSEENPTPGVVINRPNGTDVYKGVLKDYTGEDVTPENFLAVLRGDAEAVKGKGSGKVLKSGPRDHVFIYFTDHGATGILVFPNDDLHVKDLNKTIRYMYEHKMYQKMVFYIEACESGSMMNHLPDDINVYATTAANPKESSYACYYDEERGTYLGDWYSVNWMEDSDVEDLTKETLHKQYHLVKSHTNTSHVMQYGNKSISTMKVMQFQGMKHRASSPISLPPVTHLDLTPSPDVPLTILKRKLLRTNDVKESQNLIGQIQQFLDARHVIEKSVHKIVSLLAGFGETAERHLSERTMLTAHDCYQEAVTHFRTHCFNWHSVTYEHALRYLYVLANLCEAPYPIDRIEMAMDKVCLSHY

[2] = target: Cathepsin B (Mus musculus) (UniProt P10605); experiment: Binding affinity to cathepsin B in mouse RAW264.7 cells at 10 uM after 60 mins by SDS-PAGE analysis; format: cell-based; in short: as §1
Legumain = target: T3, Legumain (Mus musculus, UniProt O89017); experiment: Inhibition of mouse recombinant legumain using Cbz-Ala-Ala-Asn-AMC as substrate measured every 30 secs for 2.5 hrs by fluorimetry
T3 sequence (O89017 whole entry): T2 sequence (whole entry)

[3] = Inhibition of cathepsin L using Cbz-Phe-Arg-AMC as substrate measured every 30 secs for 2.5 hrs by fluorimetry

Sequence of Cathepsin B (Mus musculus) (P10605 80-333 limits assumed): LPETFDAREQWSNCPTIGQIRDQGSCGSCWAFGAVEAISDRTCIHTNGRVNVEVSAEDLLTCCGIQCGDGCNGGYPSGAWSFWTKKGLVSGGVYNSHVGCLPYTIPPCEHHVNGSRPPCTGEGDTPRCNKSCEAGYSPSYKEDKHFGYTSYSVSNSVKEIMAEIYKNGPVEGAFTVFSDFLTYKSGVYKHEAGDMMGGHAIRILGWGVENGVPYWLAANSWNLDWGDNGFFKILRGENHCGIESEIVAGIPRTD

| Structure (SMILES) | pIC50 (Legumain) | pIC50 [3] | other results |
| --- | --- | --- | --- |
| CCOC(=O)[C@@H]1O[C@H]1C(=O)N(CC(N)=O)NC(=O)[C@@H]1CCCN1C(=O)C1(NC(=O)CCCCCNC(=O)CCCCCN2/C(=C/C=C/C=C/C3=[N+](CC)c4ccc(S(=O)(=O)O)cc4C3(C)C)C(C)(C)c3cc(S(=O)(=O)[O-])ccc32)CC1 | – | – | Activity [1]: Active; Activity (Legumain (Mus musculus)): Active; Activity [2]: Active |
| CCOC(=O)/C=C/C(=O)N(CC(N)=O)NC(=O)[C@@H]1CCCN1C(=O)c1ccc(CNC(C)=O)cc1 | 6.57 | – | – |
| CCOC(=O)/C=C/C(=O)N(CC(N)=O)NC(=O)[C@@H]1CCCN1C(=O)C(NC(C)=O)=C(C)C | 6.83 | – | – |
| CCOC(=O)/C=C/C(=O)N(CC(N)=O)NC(=O)[C@@H]1CCCN1C(=O)C1(NC(C)=O)CC1 | 8.03 | < 3.00 | – |
| CCOC(=O)/C=C/C(=O)N(CC(N)=O)NC(=O)[C@@H]1CCCN1C(=O)[C@H]1CSCN1C(C)=O | 6.78 | – | – |
| CCOC(=O)/C=C/C(=O)N(CC(N)=O)NC(=O)[C@@H]1CCCN1C(=O)CCCCCNC(=O)CCCCCN1/C(=C/C=C/C=C/CC2=[N+](CC)c3ccc(S(=O)(=O)O)cc3C2(C)C)C(C)(C)c2cc(S(=O)(=O)[O-])ccc21 | – | – | Activity (Legumain (Mus musculus)): Active |
| CCOC(=O)C1OC1C(=O)N(CC(N)=O)NC(=O)[C@@H]1CCCN1C(=O)CCCCCNC(=O)CCCCCN1/C(=C/C=C/C=C/C2=[N+](CC)c3ccc(S(=O)(=O)O)cc3C2(C)C)C(C)(C)c2cc(S(=O)(=O)[O-])ccc21 (some centres not stated) | – | – | Activity [1]: Active; Activity (Legumain (Mus musculus)): Active; Activity [2]: Active |
| CCOC(=O)C1OC1C(=O)N(CC(N)=O)NC(=O)[C@@H]1CCCN1C(C)=O (some centres not stated) | 8.03 | 3.43 | – |
| C#CC[C@H](NC(C)=O)C(=O)N1CCC[C@H]1C(=O)NN(CC(N)=O)C(=O)C1OC1C(=O)OCC (some centres not stated) | 8.07 | 3.45 | – |
| CCOC(=O)/C=C/C(=O)N(CC(N)=O)NC(=O)[C@@H]1CCCN1C(=O)[C@H](CC)NC(=O)CCCCCNC(=O)CCCCCN1/C(=C/C=C/C=C/C2=[N+](CC)c3ccc(S(=O)(=O)O)cc3C2(C)C)C(C)(C)c2cc(S(=O)(=O)[O-])ccc21 | – | – | Activity (Legumain (Mus musculus)): Active |
| CCOC(=O)/C=C/C(=O)N(CC(N)=O)NC(=O)[C@@H]1CCCN1C(=O)[C@@H]1Cc2ccccc2CN1C(C)=O | < 6.00 | – | – |

More lines, main results first:

| pIC50 (Legumain) | pIC50 [3] | Structure (SMILES) | other results |
| --- | --- | --- | --- |
| 6.85 | – | C/C=C(\NC(C)=O)C(=O)N1CCC[C@H]1C(=O)NN(CC(N)=O)C(=O)/C=C/C(=O)OCC | – |
| < 6.00 | – | CCOC(=O)/C=C/C(=O)N(CC(N)=O)NC(=O)[C@@H]1CCCN1C(=O)[C@H](Cc1ccc(O)c([N+](=O)[O-])c1)NC(C)=O | – |
| 8.36 | 3.97 | CCOC(=O)C1OC1C(=O)N(CC(N)=O)NC(=O)[C@@H]1CCCN1C(=O)C1(NC(C)=O)CC1 (some centres not stated) | – |
| 7.77 | 3.07 | C#CC[C@H](NC(C)=O)C(=O)N1CCC[C@H]1C(=O)NN(CC(N)=O)C(=O)/C=C/C(=O)OCC | – |
| < 6.00 | – | CCOC(=O)/C=C/C(=O)N(CC(N)=O)NC(=O)[C@@H]1CCCN1C(=O)c1cccc(NC(C)=O)c1 | – |
| 8.19 | 3.02 | CCOC(=O)/C=C/C(=O)N(CC(N)=O)NC(=O)[C@@H]1CCCN1C(=O)[C@H](CC)NC(C)=O | – |
| 8.08 | < 3.00 | CCOC(=O)/C=C/C(=O)N(CC(N)=O)NC(=O)[C@@H]1CCCN1C(C)=O | – |
| 6.70 | – | CCOC(=O)/C=C/C(=O)N(CC(N)=O)NC(=O)[C@@H]1CCCN1C(=O)C(C)(C)NC(C)=O | – |
| 8.09 | 3.05 | CCOC(=O)C1OC1C(=O)N(CC(N)=O)NC(=O)[C@@H]1CCCN1C(=O)[C@H](CC)NC(C)=O (some centres not stated) | – |
